Experimental data: paper PMC6976987 (Molecular Genetics and Metabolism Reports, 2020)

Assays:
Safety assessments [1] = type: in vivo, human; conditions: concomitant dosing with eliglustat, N = 33
Outline: (§1)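 Open-label study in healthy adults. Safety was monitored after a single dose (Day 1), during multiple doses alone (Days 2–8), and during co-dosing (Days 9–15 with the CYP3A/P-gp inhibitor; Days 9–18 with the CYP2D6 inhibitor). Measures: treatment-emergent AEs, clinical labs, vital signs, physical exams, 12-lead ECG, 12 h continuous telemetry. An AE counted as treatment-related if possibly, probably or definitely related to study drug.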

Safety assessments [2] = type: in vivo, human
Outline: as §1

Row | Structure (SMILES) | subjects reporting AEs related to ketoconazole (Safety assessments [1]) | subjects reporting AEs related to paroxetine (Safety assessments [2]; concomitant dosing with eliglustat, N = 35) | subjects with moderate clinically significant increases in blood pressure (Safety assessments [2]; concomitant dosing, deemed probably related to paroxetine)
1 | CC(=O)N1CCN(c2ccc(OCC3COC(Cn4ccnc4)(c4ccc(Cl)cc4Cl)O3)cc2)CC1 (stereo not drawn) [ketoconazole] | 33.3% | – | –
2 | Fc1ccc([C@@H]2CCNC[C@H]2COc2ccc3c(c2)OCO3)cc1 [paroxetine] | – | 71.4% | 17.1%
